According to ChEMBL document CHEMBL1275352, “Selection of evodiamine as a novel topoisomerase I inhibitor by structure-based virtual screening and hit optimization of evodiamine derivatives as antitumor agents” (J Med Chem, 2010):
pIC50: −log10 of the molar value. The source made the active and inactive calls. The calls are words filed in the database; no cut-off is given here.

Legend:
[1] = molecular target: T1, DNA topoisomerase 1 (Homo sapiens) (UniProt P11387); test: Inhibition of DNA topoisomerase 1-mediated supercoiled Escherichia coli pBR322 DNA relaxation by UV transilluminator analysis
T1 sequence (whole entry): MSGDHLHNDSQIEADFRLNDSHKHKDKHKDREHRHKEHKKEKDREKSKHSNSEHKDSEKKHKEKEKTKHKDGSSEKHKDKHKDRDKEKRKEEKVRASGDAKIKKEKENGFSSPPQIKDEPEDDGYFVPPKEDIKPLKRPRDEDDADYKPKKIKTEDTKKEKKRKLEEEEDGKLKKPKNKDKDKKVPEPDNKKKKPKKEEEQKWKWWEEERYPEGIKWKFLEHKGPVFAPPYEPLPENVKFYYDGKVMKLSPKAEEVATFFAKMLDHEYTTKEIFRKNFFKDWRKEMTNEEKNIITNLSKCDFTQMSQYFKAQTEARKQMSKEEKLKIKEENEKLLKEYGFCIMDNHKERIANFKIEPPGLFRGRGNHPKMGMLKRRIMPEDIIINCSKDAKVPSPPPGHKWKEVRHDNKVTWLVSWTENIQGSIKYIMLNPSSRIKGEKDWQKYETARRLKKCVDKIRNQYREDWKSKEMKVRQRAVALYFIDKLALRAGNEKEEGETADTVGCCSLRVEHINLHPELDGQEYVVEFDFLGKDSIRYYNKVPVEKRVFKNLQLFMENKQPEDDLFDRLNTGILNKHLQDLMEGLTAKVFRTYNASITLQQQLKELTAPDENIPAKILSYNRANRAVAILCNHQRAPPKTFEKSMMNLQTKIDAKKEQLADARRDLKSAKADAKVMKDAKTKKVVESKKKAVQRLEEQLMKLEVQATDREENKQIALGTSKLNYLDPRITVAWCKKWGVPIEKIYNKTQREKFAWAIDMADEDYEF
How it was run: (§1)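 Purified topoisomerase I was incubated with supercoiled DNA, and inhibition of relaxation by the enzyme was scored. Compounds were tested at concentrations ranging from 1 to 500 μM; an initial screen was run at 500 μM and active compounds were retested at lower concentrations.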

[2] = molecular target: T1, DNA topoisomerase 1 (Homo sapiens); test: Inhibition of DNA topoisomerase 1-mediated supercoiled Escherichia coli pBR322 DNA relaxation at 10 uM by UV transilluminator analysis; how it was run: as §1
LoVo = test: Cytotoxicity against human LoVo cells after 3 days by MTT assay; type: functional, cell-based; conditions: for IC50: lovo; for pIC50: Homo sapiens, LoVo, 72 h, read-out: IC50
MDA-MB-435 = test: Cytotoxicity against human MDA-MB-435 cells after 3 days by MTT assay; type: functional, cell-based; conditions: for IC50: mda-mb-435; for pIC50: Homo sapiens, MDA-MB-435, 72 h, read-out: IC50
[3] = molecular target: T1, DNA topoisomerase 1 (Homo sapiens); test: Inhibition of DNA topoisomerase 1-mediated supercoiled Escherichia coli pBR322 DNA relaxation at 100 uM by UV transilluminator analysis; conditions: 500 uM; in the assay text read “500 uM” for “100 uM”; how it was run: as §1
A549 = test: Cytotoxicity against human A549 cells after 3 days by MTT assay; type: functional, cell-based; conditions: for IC50: a549; for pIC50: Homo sapiens, A549, 72 h, read-out: IC50
[4] = molecular target: T1, DNA topoisomerase 1 (Homo sapiens); test: Inhibition of DNA topoisomerase 1-mediated supercoiled Escherichia coli pBR322 DNA relaxation at 1 to 50 uM by UV transilluminator analysis; how it was run: as §1
HCT-116 = test: Cytotoxicity against human HCT116 cells after 3 days by MTT assay; type: functional, cell-based; conditions: HCT-116, 72 h

SMILES | IC50 (LoVo) | IC50 (MDA-MB-435) | IC50 (A549) | pIC50 (LoVo) | pIC50 (A549) | pIC50 (MDA-MB-435) | other results
CCCOc1ccc(-c2nc3s/c(=C4\C(=O)N(CC(=O)O)c5ccccc54)c(=O)n3n2)cc1 | Not Active | Not Active | Not Active |  |  |  | inhibition [1]: Dose-dependent effect; inhibition [2]: Active; inhibition [3]: Active
COc1ccc(-c2nc3c4c(-c5ccccc5)c(-c5ccccc5)oc4ncn3n2)cc1OC |  | Not Active | Not Active | 4.12 |  |  | 
O=C(NCCO)c1ccc2nc3c4ccccc4c4ccccc4c3nc2c1 | Not Active | Not Active | Not Active |  |  |  | 
O=S(=O)(c1ccccc1)c1cc2c(O)c3c(ccc4cccnc43)c(O)c2c2ncccc12 | Not Active | Not Active |  |  | 3.92 |  | 
Cc1cc2nc3s/c(=C4\C(=O)N(CC(=O)O)c5ccccc54)c(=O)n3c2cc1C |  |  | Not Active | 3.62 |  | 3.77 | inhibition [3]: Active; inhibition [4]: Active
CN1c2ccccc2C(=O)N2CCc3c(n(C(=O)c4ccccc4)c4ccccc34)C21 (stereo not drawn) |  |  |  | 4.82 | 5.00 | 7.33 | 
CCOC(=O)C1=C(C)N=c2s/c(=C3\C(=O)N(CC)c4ccccc43)c(=O)n2C1c1ccccc1 (stereo not drawn) | Not Active | Not Active | Not Active |  |  |  | 
CCCCCCn1c2c(c3ccccc31)CCN1C(=O)c3ccccc3N(C)C21 (stereo not drawn) |  |  |  | 4.23 | 3.92 | 3.96 | 
CN1c2ccccc2C(=O)N2CCc3c(n(Cc4cccc(Cl)c4)c4ccccc34)C21 (stereo not drawn) | Not Active | Not Active | Not Active |  |  |  | 
COc1ccc(Cn2c3c(c4ccccc42)CCN2C(=O)c4ccccc4N(C)C32)cc1 (stereo not drawn) | Not Active | Not Active | Not Active |  |  |  | 
COc1ccc(C(=O)n2c3c(c4ccccc42)CCN2C(=O)c4ccccc4N(C)C32)cc1 (stereo not drawn) |  | Not Active |  |  | 4.13 |  | pIC50 (HCT-116): 4.35
Cc1ccc(C(=O)n2c3c(c4ccccc42)CCN2C(=O)c4ccccc4N(C)C32)cc1 (stereo not drawn) |  |  |  |  | 5.52 | 7.42 | pIC50 (HCT-116): 5.37
c1ccc2c(OCc3nc4c5c6c(sc5ncn4n3)CCCCC6)cccc2c1 | Not Active | Not Active | Not Active |  |  |  | 
Cc1ccc(-c2csc3nc4c5ccccc5c(Cl)nn4c(=O)c23)cc1C |  | Not Active | Not Active | 3.72 |  |  | inhibition [3]: Active
Nc1ccccc1Sc1ccc2c(=O)n3c4ccccc4nc3c3cccc1c23 | Not Active | Not Active | Not Active |  |  |  | inhibition [3]: Active
CN1c2ccccc2C(=O)N2CCc3c(n(C(=O)c4ccccc4Cl)c4ccccc34)C21 (stereo not drawn) |  |  |  |  | 4.85 | 6.74 | pIC50 (HCT-116): 5.33
CCOC(=O)n1c2c(c3ccccc31)CCN1C(=O)c3ccccc3N(C)C21 (stereo not drawn) |  |  |  | 4.02 | 3.89 | 5.03 | 
CN1c2ccccc2C(=O)N2CCc3c(n(C(=O)c4ccc([N+](=O)[O-])cc4)c4ccccc34)C21 (stereo not drawn) |  |  |  |  | 5.55 | 6.26 | pIC50 (HCT-116): 5.39
CCCNC(=O)Cn1c2ccccc2[n+]2nc3c(cc12)-c1cccc2cccc-3c12 |  |  |  | 4.59 | 4.43 | 4.11 | inhibition [3]: Active; inhibition [4]: Active
CN1c2ccccc2C(=O)N2CCc3c(n(Cc4ccccc4Cl)c4ccccc34)C21 (stereo not drawn) |  |  |  | 4.13 | 4.54 | 4.38 | 
CC[C@@]1(O)C(=O)OCc2c1cc1n(c2=O)Cc2cc3ccccc3nc2-1 [CAMPTOTHECIN] |  |  |  | 5.51 | 7.24 | 6.15 | 
Cc1cccc2c1nc1c3ccc4c5c(ccc(c(=O)n21)c53)C(=O)NC4=O | Not Active | Not Active | Not Active |  |  |  | 
CN1c2ccccc2C(=O)N2CCc3c(n(Cc4ccccc4)c4ccccc34)C21 (stereo not drawn) |  |  |  | 4.17 | 4.26 | 3.96 | 

SMILES | IC50 (LoVo) | IC50 (MDA-MB-435) | IC50 (A549) | pIC50 (LoVo) | pIC50 (A549) | pIC50 (MDA-MB-435) | other results
CCOC(=O)C1=C(C)N=c2s/c(=C3\C(=O)N(CC)c4ccccc43)c(=O)n2C1/C=C/c1ccccc1 (stereo not drawn) | Not Active | Not Active | Not Active |  |  |  | 
Cn1c(=O)n(C)c2cc3c(cc21)nc1c2cccc4c(Br)ccc(c(=O)n31)c42 | Not Active | Not Active | Not Active |  |  |  | 
CCCn1c2c(c3ccccc31)CCN1C(=O)c3ccccc3N(C)C21 (stereo not drawn) | Not Active | Not Active | Not Active |  |  |  | 
CN1c2ccccc2C(=O)N2CCc3c(n(C(=O)c4ccc(Cl)cc4)c4ccccc34)C21 (stereo not drawn) |  |  |  |  | 6.07 | 7.31 | pIC50 (HCT-116): 5.59; inhibition [3]: Active
COC(=O)c1cc(OCc2cccc(C(F)(F)F)c2)c2c(c1)Oc1nc3ccccc3nc1O2 | Not Active | Not Active | Not Active |  |  |  | 
Cc1ccccc1C(=O)n1c2c(c3ccccc31)CCN1C(=O)c3ccccc3N(C)C21 (stereo not drawn) |  |  |  |  | 5.38 | 6.82 | pIC50 (HCT-116): 5.41
CC1CCc2c(sc3nc4c5ccccc5c(-c5ccccc5)nn4c(=O)c23)C1 (stereo not drawn) | Not Active | Not Active | Not Active |  |  |  | 
CCOC(=O)Cn1c2c(c3ccccc31)CCN1C(=O)c3ccccc3N(C)C21 (stereo not drawn) | Not Active |  | Not Active |  |  | 3.82 | 
CCc1c2c(nc3ccc(OC(=O)N4CCC(N5CCCCC5)CC4)cc13)-c1cc3c(c(=O)n1C2)COC(=O)[C@]3(O)CC [IRINOTECAN] |  |  |  | 5.06 | 5.19 | 4.77 | 
CN1c2ccccc2C(=O)N2CCc3c(n(CC(=O)O)c4ccccc34)C21 (stereo not drawn) |  |  |  | 3.89 | 4.14 | 4.89 | 
CN1c2ccccc2C(=O)N2CCc3c(n(C(=O)c4ccc(F)cc4)c4ccccc34)C21 (stereo not drawn) |  |  |  |  | 5.37 | 6.89 | pIC50 (HCT-116): 5.29
CN1c2ccccc2C(=O)N2CCc3c(n(C(=O)c4ccc(Cl)cc4Cl)c4ccccc34)C21 (stereo not drawn) |  |  |  |  | 5.28 | 6.41 | pIC50 (HCT-116): 5.42
O=c1c2ccccc2nc2c3ccccc3c(Sc3nnc4ccccn34)nn12 | Not Active | Not Active | Not Active |  |  |  | 
C=CCN1C(=O)/C(=C2\S/C(=N\c3ccccc3)N(c3ccccc3)C2=O)c2ccccc21 | Not Active | Not Active | Not Active |  |  |  | 
CC(C)n1c2c(c3ccccc31)CCN1C(=O)c3ccccc3N(C)C21 (stereo not drawn) | Not Active | Not Active | Not Active |  |  |  | 
CCn1c2c(c3ccccc31)CCN1C(=O)c3ccccc3N(C)C21 (stereo not drawn) | Not Active | Not Active | Not Active |  |  |  | 
CN1c2ccccc2C(=O)N2CCc3c(n(Cc4ccc(Cl)cc4Cl)c4ccccc34)C21 (stereo not drawn) | Not Active | Not Active | Not Active |  |  |  | 
CN1c2ccccc2C(=O)N2CCc3c(n(CC#N)c4ccccc34)C21 (stereo not drawn) | Not Active |  |  |  | 3.66 | 3.70 | 
CN1c2ccccc2C(=O)N2CCc3c(n(C(=O)c4ccccc4F)c4ccccc34)C21 (stereo not drawn) |  | Not Active |  |  | 4.46 |  | pIC50 (HCT-116): 4.05
c1ccc(Cn2c(-c3ccccc3)c(-c3ccccc3)c3c2ncn2nc(-c4cccnc4)nc32)cc1 |  | Not Active | Not Active | 3.74 |  |  | 
CCCCCN1C(=O)/C(=c2\sc3nc4ccccc4n3c2=O)c2ccccc21 | Not Active | Not Active | Not Active |  |  |  | 
CN1c2ccccc2C(=O)N2CCc3c(n(C(=O)c4cccc(Cl)c4)c4ccccc34)C21 (stereo not drawn) |  |  |  |  | 5.54 | 7.29 | pIC50 (HCT-116): 5.48
COCCOC(=O)c1sc2nc3c4ccccc4c(-c4ccc(C)c(C)c4)nn3c(=O)c2c1C |  | Not Active | Not Active | 4.35 |  |  | 
